# Published values collected from several papers.
# Lines come from different studies, so protocols differ.
Compound,organism,test,system,setting,measurement,result
CCCCCOc1ccc(-c2cc(-c3ccc(C(=O)N[C@H]4C[C@@H](O)[C@@H](O)NC(=O)[C@@H]5[C@@H](O)[C@@H](C)CN5C(=O)[C@H]([C@H](O)CC(N)=O)NC(=O)[C@H]([C@H](O)[C@@H](O)c5ccc(O)c(OS(=O)(=O)O)c5)NC(=O)[C@@H]5C[C@@H](O)CN5C(=O)[C@H]([C@@H](C)O)NC4=O)cc3)no2)cc1,Candida tropicalis,biofilm formation,,16 µg/mL,inhibition,28%
O=[N+]([O-])c1cc2cc3ccc4oc([N+](=O)[O-])cc4c3cc2o1,Mycolicibacterium smegmatis,"microbial growth, resazurin",MC^2155,,MIC90,4 µg/mL
CC(C)=CCC/C(C)=C/CNCCNC1C2CC3CC(C2)CC1C3 (centres unmarked),Mycolicibacterium smegmatis,microbial growth,,48 h,IC50,2400 nM
Cn1cnc2nc(NCc3ccc(Cl)c(Cl)c3)[nH]c(=O)c21,Lacticaseibacillus casei,"microbial growth, agar dilution",,48 h,MIC,32 µg/mL
COc1ccc2c(ccc3oc([N+](=O)[O-])c(C)c32)c1,Mycolicibacterium smegmatis,"microbial growth, resazurin",MC^2155,,MIC90,> 32 µg/mL
CC(C)[C@H](N)C(=O)OCCCCCn1cnc2nc(NCc3ccc(Cl)c(Cl)c3)[nH]c(=O)c21,Lacticaseibacillus casei,"microbial growth, agar dilution",,48 h,MIC,> 32 µg/mL
Cc1c2ccncc2c(C)c2c1[nH]c1ccccc12,Mycolicibacterium smegmatis,"microbial killing, resazurin",,,MBC,87.1 µM
O=C1C2CC3CC(C2)CC1C3,Mycolicibacterium smegmatis,microbial growth,,48 h,IC50,> 500000 nM
